Only some compounds are listed: those with a hit (about 4.9% of all), similar ones and a draw of the others.
STAT1 act: activators of IFN-gamma induced STAT1 signaling; NIH 3T3 STAT1-luciferase reporter, luminescence; 100% = IFN-gamma alone, no compound; activation (% of control), % at 5.5 µM; 200,000 compounds, 2.6% hits;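 active = activation above the screen-wide mean activation plus 3 SD, cut at about 130% in these data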
APP 5'UTR act: APP 5'UTR luciferase reporter activation; SH-SY5Y APP 5'UTR luciferase reporter, luminescence; zero percent = DMSO vehicle wells; activation, % at 2 µM; 190,000 compounds, 1% hits;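 active = activation above a set limit, based on mean plus 3 SD of controls, cut at about 140% in these data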
STAT3 inh: reduces IL-6 driven STAT3 reporter signal; U3A cells, IL-6 STAT3-luciferase reporter, luminescence; host cell line lacks STAT1; inhibition, % at 5.5 µM; 190,000 compounds, 0.89% hits;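 active = inhibition above the mean inhibition across all screened compounds plus 3 SD, cut at about 44% in these data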
NF-kB expr up: NF-kB expression increase, human neuronal cells. NF-kB reporter expression; hits give high values. fold change at 12.5 µM. 190,000 compounds, 1.6% hits; in the data active = fold change above about 3.3
STAT3 act: STAT3 signaling activation | U3A cells, IL-6 STAT3-luciferase reporter, luminescence; 100% = signal with IL-6 EC80 alone | activation (% of control), % at 5.6 µM | 190,000 compounds, 0.91% hits | AID 871;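 active = activation above the screen-wide mean of compound activation plus 3 SD, cut at about 130% in these data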
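system = STAT3-luciferase reporter U3A cells | reagent = IL-6 stimulus at 33 ng/mL final | timing = 1 h compound pre-exposure, 6 h IL-6 stimulation, 37 °C | measured by = luminescence | evaluation = % activation versus median of IL-6-stimulated wells | control set = IL-6-only wells as 100% reference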
STAT1 blocker: STAT1 signaling inhibition | NIH 3T3 STAT1-luciferase reporter, IFN-gamma, luminescence | inhibition, % at 5.5 µM | 200,000 compounds, 0.35% hits;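 active = inhibition above a set limit, the mean inhibition across all tested compounds plus 3 SD, cut at about 34% in these data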
STAT1 activ conf: confirmation of STAT1 signaling activators. shares compounds with STAT1 act. 1,200 compounds, 97% hits. AID 1262. activation (% of control), % at 5.7 µM. NIH 3T3 STAT1-luciferase reporter, IFN-gamma potentiation, luminescence; 100% = IFN-gamma EC80 alone, no compound;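 active = activation above a set limit carried over from the earlier primary STAT1 screen, cut at about 140% in these data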
NFkB act: NF-kappaB activation in STAT1 activator counter-screen; HEK293T NF-kB luciferase reporter, TNF-alpha stimulated, luminescence; 100% = TNF-alpha with vehicle only; activation (% of control), % at 5.7 µM; 1,200 compounds, 43% hits; shares compounds with STAT1 act; AID 1306;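 active = activation above the mean of solvent-only control wells plus 3 SD, set per campaign, cut at about 130% in these data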;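 also: TNF-alpha given at a submaximal dose yielding about 80% of full reporter signal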
STAT3 act 2: activates human STAT3, counter-screen to STAT1 activators. activation (% of control), % at 5.7 µM. AID 1316. 1,200 compounds, 46% hits. shares compounds with STAT1 act. U3A cells STAT3-luciferase reporter, IL-6, luminescence; cells lack STAT1; 100 = IL-6 alone, no compound effect;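 active = activation above the solvent-only control well mean plus 3 SD, set per plate batch, cut at about 110% in these data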;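 also: higher means more STAT3 reporter activation so hits are non-selective activators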
Of the large screens only hits and unclear results are named; the others gave an inactive call (follow-up assays come after a bar, where shown).

c1ccc(CCc2nc3ccccc3[nH]2)cc1	none
O=[N+]([O-])c1ccccc1/C=C/C=N/N1CCCCC1	STAT1 act 155, NF-kB expr up 4.5 | STAT1 activ conf 178 | NFkB act inactive | STAT3 act 2 111
O=C(Nc1ccc2c(c1)CCC2)c1ccccc1F	STAT1 act 179, APP 5'UTR act 183, NF-kB expr up 8.3 | STAT1 activ conf 222 | NFkB act inactive | STAT3 act 2 inactive
COc1cccc2cc(-c3cn4ccc(C)cc4n3)c(=O)oc12	STAT1 act 169 (no result: NF-kB expr up) | STAT1 activ conf 218 | NFkB act 134 | STAT3 act 2 inactive
COCC(C)NCc1ccc(OC)c(Br)c1 (centres undefined)	none
O=C(Nc1ccc(S(=O)(=O)Nc2ncccn2)cc1)c1ccc(S(=O)(=O)N2CCCC2)cc1	none
Brc1ccc2nc(-c3c[nH]c4ccccc34)cn2c1	STAT1 act 194, APP 5'UTR act 213 | STAT1 activ conf 287 | NFkB act 143 | STAT3 act 2 113
N#CC1=C(N)Oc2cc(Nc3ccccc3)ccc2C1c1ccncc1 (centres undefined)	none
O=c1[nH]c(SCc2ccccc2)nc2c1sc1ccccc12	none
Brc1ccccc1/C=N/Nc1ccc2ccccc2n1	STAT1 act 158, NF-kB expr up 9.4 | STAT1 activ conf 191 | NFkB act inactive | STAT3 act 2 146
CN1CCN(NC(=O)CN2C(=O)/C(=C/c3ccccc3Cl)SC2=S)CC1	none
COc1ccc(CCN(Cc2cc3ccc(C)cc3n3nnnc23)C(C)=O)cc1OC	none
O=[N+]([O-])c1ccccc1-c1nc(-c2ccc(Br)o2)no1	STAT1 act 170, APP 5'UTR act 160 | STAT1 activ conf 200 | NFkB act inactive | STAT3 act 2 137
CCCC(=O)Nc1nc(-c2ccc3c(c2)OCCO3)cs1	STAT1 act 158, APP 5'UTR act 141, NF-kB expr up 4.5 | STAT1 activ conf 181 | NFkB act 143 | STAT3 act 2 inactive
Nc1ccc2oc(-c3ccccc3Cl)nc2c1	STAT1 act 151 | STAT1 activ conf 203 | NFkB act inactive | STAT3 act 2 inactive
O=C(N/N=C/c1ccccc1F)c1csc2c1CCCC2	STAT1 act 157, NF-kB expr up 4 | STAT1 activ conf 217 | NFkB act inactive | STAT3 act 2 inactive
Cc1ccc(C(=O)NNc2cc(=O)n(C)c(=O)n2C)cc1C	none
S=C(c1ccc(-c2cc(Cl)ccc2Cl)o1)N1CCOCC1	none
CC(C)(C)C(=O)Nc1nc(-c2ccccc2)ns1	STAT1 act 165, APP 5'UTR act 144, NF-kB expr up 5.9 | STAT1 activ conf 200 | NFkB act inactive | STAT3 act 2 inactive
CC(=O)/C=C(\C)Nc1ccc(-c2cnc(-c3ccccc3)o2)cc1	STAT1 act 180, NF-kB expr up 4.8 | STAT1 activ conf 186 | NFkB act inactive | STAT3 act 2 inactive
O=C(/C=C/c1ccco1)Nc1ccccn1	STAT1 act 152 | STAT1 activ conf 177 | NFkB act inactive | STAT3 act 2 inactive
Cc1cccn2cc(COc3ccc(-c4ccccc4)cc3)nc12	STAT1 act 162 | STAT1 activ conf 165 | NFkB act inactive | STAT3 act 2 115
CC(=O)c1cccc(NC(=S)NC(=O)c2cccc(C)c2)c1	STAT1 act 157, NF-kB expr up 3.7 | STAT1 activ conf 178 | NFkB act inactive | STAT3 act 2 inactive
Cc1ccc(/C=C/C(=O)Nc2ccccc2C(N)=O)cc1	STAT1 act 152, APP 5'UTR act 183, NF-kB expr up 5.3 | STAT1 activ conf 180 | NFkB act inactive | STAT3 act 2 inactive
O=C(Nc1ccc2c(c1)CCC2)c1ccccc1	STAT1 act 181, APP 5'UTR act 172, NF-kB expr up 8 | STAT1 activ conf 237 | NFkB act inactive | STAT3 act 2 inactive
CCOc1ccc2nc(NC(=O)NC3CCCCC3)sc2c1	none
COc1ccc(N=Nc2[nH]c3ccc(C)cc3c2O)cc1	none
Nc1nc(-c2cccnc2)nc2sc3c(c12)CCCC3	STAT1 act 159, NF-kB expr up 5.6 | STAT1 activ conf 213 | NFkB act 146 | STAT3 act 2 116
Cc1nn(Cc2ccccc2Cl)c(Cl)c1C(=O)NCCc1ccccc1	STAT1 act 172.8, NF-kB expr up 3.49 (no result: APP 5'UTR act) | STAT1 activ conf 193.3 | NFkB act inactive | STAT3 act 2 140.9
O=C(Nc1ccc(NC(=O)C23CC4CC(CC(C4)C2)C3)cn1)c1ccco1	STAT1 act 185.2 | STAT1 activ conf 221.7 | NFkB act 141.7 | STAT3 act 2 122.6
O=C(Nc1ccc2c(c1)OCCO2)C1CCC1	none
CSCCC(NC(=O)c1ccc(Cl)cc1)C(=O)NC(C)(C)C (centres undefined)	none
O=C(NC1CCCC1)c1cc(-c2cccs2)on1	STAT1 act 172.9, NF-kB expr up 9.67 | STAT1 activ conf 204.9 | NFkB act 147.1 | STAT3 act 2 114.6
c1ccc(-c2ccccc2-c2nc(-c3ccncc3)no2)cc1	none
O=C(Nc1ccccc1)N1CCOCC1	none
Cc1c(C(=O)Nc2ccc(Br)cc2)cnn1C	STAT1 act 152 | STAT1 activ conf 159 | NFkB act inactive | STAT3 act 2 118
CC(C)c1ccc(NC(=O)N2CCc3ccccc3C2)cc1	STAT1 act 155.5 | STAT1 activ conf 147.9 | NFkB act inactive | STAT3 act 2 119.5
C1=C(c2ccccc2)Nc2ccccc2N=C1c1ccccc1	none
CN(C)C=Nc1ccc2nn(-c3ccccc3)nc2c1	STAT1 act 165, NF-kB expr up 5.6 | STAT1 activ conf 186 | NFkB act 134 | STAT3 act 2 inactive
COc1ccc(/C(N)=N/OC(=O)Oc2ccccc2)cc1OC	none
Clc1ccc2nc3c4ccccc4cnn3c2c1	STAT1 act 166, APP 5'UTR act 217, NF-kB expr up 8 | STAT1 activ conf 238 | NFkB act inactive | STAT3 act 2 162
CC(C)c1nc(SCC(=O)Nc2ccc3c(c2)OCCO3)n[nH]1	none
O=C(Cc1c(C(=O)O)[nH]c2ccccc12)NCCN1CCN(c2ccccc2F)CC1	none
COc1ccc(-c2cc(-c3ccc(OC)cc3)[nH]n2)cc1	STAT1 act 151 | STAT1 activ conf 162 | NFkB act inactive | STAT3 act 2 inactive
